ChEMBL document CHEMBL1131062, “Synthesis and pharmacological characterization of O-alkynyloximes of tropinone and N-methylpiperidinone as muscarinic agonists” (J Med Chem, 1998)
Several values for one entry are separate records, joined by “and”; a condition that tells them apart may be missing. Equal values may be shown once.

What was measured:
Rattus norvegicus = organism: Rattus norvegicus; experiment: Concentration required to relax phenylephrine-precontracted aortic rings by 50% in endothelium intact rat aorta; assay type: functional; conditions: read-out: ED50 (the source's name)
In short: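 Endothelium-intact rat aortic rings equilibrated 60 min at 37 °C under 95% O2/5% CO2. Endothelium confirmed by relaxation to 10^-6 M ACh. After washout, rings precontracted with 10^-7 M phenylephrine. Test compound added cumulatively (10^-6–10^-4 M) at 2-min intervals. Each ring used once. ED50 taken from percent phenylephrine response versus concentration.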

[1] = target: T1, Muscarinic acetylcholine receptor M2 (Rattus norvegicus, UniProt P10980); experiment: Binding affinity to Muscarinic acetylcholine receptor M2 by measuring its ability to displace [3H]N-methylscopolamine binding in rat heart
T1 sequence (P10980 whole entry): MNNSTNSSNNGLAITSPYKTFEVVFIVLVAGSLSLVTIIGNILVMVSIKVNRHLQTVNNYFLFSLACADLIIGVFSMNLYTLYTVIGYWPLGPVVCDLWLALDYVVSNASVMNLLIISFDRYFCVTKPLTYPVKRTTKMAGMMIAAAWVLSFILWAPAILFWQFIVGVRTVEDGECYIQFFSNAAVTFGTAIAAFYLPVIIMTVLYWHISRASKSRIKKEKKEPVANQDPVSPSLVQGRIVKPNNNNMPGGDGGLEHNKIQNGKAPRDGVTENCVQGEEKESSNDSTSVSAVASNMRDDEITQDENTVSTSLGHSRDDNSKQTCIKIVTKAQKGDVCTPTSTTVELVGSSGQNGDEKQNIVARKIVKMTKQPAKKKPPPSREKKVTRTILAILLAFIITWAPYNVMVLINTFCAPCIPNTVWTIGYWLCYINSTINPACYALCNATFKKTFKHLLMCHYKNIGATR
In short: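 Rat heart ventricle membranes, homogenized in sucrose/TRIS and washed in Na+/Mg2+ HEPES buffer pH 7.4. Nonspecific binding defined with 1 μM (±)-QNB. Bound ligand separated by centrifugation and counted by scintillation. Triplicate determinations. Ki derived from IC50 by Cheng–Prusoff.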

[2] = Inhibitory selectivity for Muscarinic receptors M3 and M1
In short: (§1)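 Ratios of Ki values from rat tissue displacement binding. M1 used cerebral cortex with 0.5 nM [3H]pirenzepine. M2 used heart ventricle and M3 used submandibulary gland, both with 0.3 nM [3H]-N-methylscopolamine. All incubations ran 45 min at 30 °C with test compound at 10 nM–10 mM. Ki obtained by Cheng–Prusoff. Three independent experiments.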

Oryctolagus cuniculus = organism: Oryctolagus cuniculus; experiment: Concentration required to relax phenylephrine-precontracted aortic rings by 50% in endothelium denuded rabbit aorta; conditions: read-out: ED50 (the source's name)
[3] = target: Muscarinic receptor M2 and M3 (Rattus norvegicus) (UniProt P08483+P10980); experiment: Inhibitory selectivity for Muscarinic receptors M3 and M2; assay type: protein assay; in short: as §1
Sequence of Muscarinic receptor M2 and M3 (Rattus norvegicus) (P08483 whole entry, looked up, one chain of several): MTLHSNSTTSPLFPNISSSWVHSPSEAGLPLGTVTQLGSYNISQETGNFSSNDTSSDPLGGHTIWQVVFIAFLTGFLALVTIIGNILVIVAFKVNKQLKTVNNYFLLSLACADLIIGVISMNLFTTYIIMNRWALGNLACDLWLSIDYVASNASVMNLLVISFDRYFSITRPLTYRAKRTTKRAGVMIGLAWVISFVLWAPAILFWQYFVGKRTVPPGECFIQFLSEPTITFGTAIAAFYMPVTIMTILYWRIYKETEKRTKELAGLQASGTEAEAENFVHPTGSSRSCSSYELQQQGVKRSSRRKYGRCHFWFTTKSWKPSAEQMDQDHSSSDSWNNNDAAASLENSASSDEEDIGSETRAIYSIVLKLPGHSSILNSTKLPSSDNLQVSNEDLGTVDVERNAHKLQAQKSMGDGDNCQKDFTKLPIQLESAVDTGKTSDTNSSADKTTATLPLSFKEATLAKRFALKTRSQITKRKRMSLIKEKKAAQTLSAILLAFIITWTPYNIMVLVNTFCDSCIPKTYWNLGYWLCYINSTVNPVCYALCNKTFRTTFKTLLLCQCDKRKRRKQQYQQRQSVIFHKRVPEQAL

[4] = target: Muscarinic receptor M1 and M2 (Rattus norvegicus) (UniProt P08482+P10980); experiment: Inhibitory selectivity for Muscarinic receptors M2 and M1; assay type: protein assay; in short: as §1
Sequence of Muscarinic receptor M1 and M2 (Rattus norvegicus) (P08482 whole entry, looked up, one chain of several): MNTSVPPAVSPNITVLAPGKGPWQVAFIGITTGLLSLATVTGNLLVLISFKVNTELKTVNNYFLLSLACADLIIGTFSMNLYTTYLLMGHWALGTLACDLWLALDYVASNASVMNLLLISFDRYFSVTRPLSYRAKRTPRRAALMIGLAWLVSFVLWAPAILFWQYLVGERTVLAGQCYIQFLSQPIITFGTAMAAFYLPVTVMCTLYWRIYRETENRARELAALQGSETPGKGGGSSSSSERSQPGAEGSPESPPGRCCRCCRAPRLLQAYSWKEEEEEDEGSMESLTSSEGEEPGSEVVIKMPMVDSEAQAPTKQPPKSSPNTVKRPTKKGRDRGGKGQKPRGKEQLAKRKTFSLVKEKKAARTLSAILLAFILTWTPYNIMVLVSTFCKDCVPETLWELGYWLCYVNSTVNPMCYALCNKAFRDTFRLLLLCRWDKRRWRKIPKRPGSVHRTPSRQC

[5] = target: T2, Muscarinic acetylcholine receptor M3 (Rattus norvegicus, UniProt P08483); experiment: Binding affinity to Muscarinic acetylcholine receptor M3 by measuring its ability to displace [3H]N-methylscopolamine binding in rat submandibulary gland
T2 sequence (P08483 whole entry): as the sequence (P08483 whole entry, looked up, one chain of several) above
In short: (§2)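 Rat submandibulary gland membranes prepared in Na+/Mg2+ HEPES buffer pH 7.4. Incubated 45 min at 30 °C with 0.3 nM [3H]-N-methylscopolamine and test compound (10 nM–10 mM). Nonspecific binding defined with 1 μM (±)-QNB. Pellet obtained by centrifugation and counted by scintillation. Triplicate determinations. Ki derived from IC50 by Cheng–Prusoff.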

[6] = target: T2, Muscarinic acetylcholine receptor M3; experiment: The compound was evaluated for its ability to inhibit [3H]NMS binding to Muscarinic acetylcholine receptor in submandibular salivary gland; assay type: tissue-based; in short: as §2

Work on `CC#CCON=C1CCN(C)CC1` yielded an EC50 (Rattus norvegicus) of 8.7 µM, a Ki [1] of 7.94 µM and a Selectivity ratio [2] of 35. For the same compound, the EC50 (Oryctolagus cuniculus) was 8.7 µM, the Selectivity ratio [3] was 17 and the Selectivity ratio [4] was 2. For the same compound, the Ki [5] was 126 µM.

With `CC#CCCON=C1CC2CCC(C1)N2C` the EC50 (Rattus norvegicus) was 7.8 µM, the Ki [1] was 3.16 µM and the Selectivity ratio [2] was 3. The EC50 (Oryctolagus cuniculus) was 9.8 µM, the Selectivity ratio [3] was 0.66 and the Selectivity ratio [4] was 4.5. It also gave a Ki [5] of 2.51 µM.

Work on `CN1CCC(=NO)CC1` yielded an EC50 (Rattus norvegicus) of 43 µM, a Ki [1] of 398 µM and a Selectivity ratio [2] of 7.6. For the same compound, the EC50 (Oryctolagus cuniculus) was 78 µM, the Selectivity ratio [3] was 8.5 and the Selectivity ratio [4] was 0.9. The Ki [5] was 3160 µM.

Work on `C#CCCCON=C1CC2CCC(C1)N2C` yielded an EC50 (Rattus norvegicus) of 5.9 µM, a Ki [1] of 6.31 µM and a Selectivity ratio [2] of 16. It also gave an EC50 (Oryctolagus cuniculus) of 6.5 µM, a Selectivity ratio [3] of 1.3 and a Selectivity ratio [4] of 12. The Ki [5] was 10 µM.

`C#CC(CC)ON=C1CC2CCC(C1)N2C` (configuration not stated) gave an EC50 (Rattus norvegicus) of 5.5 µM, a Ki [1] of 6.31 µM and a Selectivity ratio [2] of 22. It also gave an EC50 (Oryctolagus cuniculus) of 41 µM, a Selectivity ratio [3] of 1.1 and a Selectivity ratio [4] of 20. For the same compound, the Ki [5] was 6.31 µM.

Work on `CON=C1CC2CCC(C1)N2C` yielded an EC50 (Rattus norvegicus) of 11 µM, a Ki [1] of 126 µM and a Selectivity ratio [2] of 0.1. For the same compound, the EC50 (Oryctolagus cuniculus) was 11 µM, the Selectivity ratio [3] was 0.74 and the Selectivity ratio [4] was 0.14. It also gave a Ki [5] of 100 µM.

Compound `CON=C1CCN(C)CC1` has an EC50 (Rattus norvegicus) of 13 µM, a Ki [1] of 39.8 µM and a Selectivity ratio [2] of 0.51. It also gave an EC50 (Oryctolagus cuniculus) of 260 µM, a Selectivity ratio [3] of 0.71 and a Selectivity ratio [4] of 0.74. For the same compound, the Ki [5] was 25.1 µM.

For `CC#CCON=C1CC2CCC(C1)N2C`, the EC50 (Rattus norvegicus) was 3.4 µM, the Ki [1] was 12.6 µM and the Ki [6] was 20 µM. For the same compound, the Selectivity ratio [2] was 27, the EC50 (Oryctolagus cuniculus) was 4.8 µM and the Selectivity ratio [3] was 1.1. It also gave a Selectivity ratio [4] of 24 and a Ki [5] of 15.8 µM.

In the case of `C#CCON=C1CC2CCC(C1)N2C`, the EC50 (Rattus norvegicus) is reported as 3.5 µM, the Ki [1] is reported as 6.31 µM and 25.1 µM and the Selectivity ratio [2] is reported as 4.6. The EC50 (Oryctolagus cuniculus) was 7.1 µM, the Selectivity ratio [3] was 1.1 and the Selectivity ratio [4] was 4.2.

With `C#CC(C)ON=C1CC2CCC(C1)N2C` (configuration not stated) the EC50 (Rattus norvegicus) was 6.9 µM, the Ki [1] was 6.31 µM and the Selectivity ratio [2] was 0.46. For the same compound, the EC50 (Oryctolagus cuniculus) was 26 µM, the Selectivity ratio [3] was 0.72 and the Selectivity ratio [4] was 4.5. For the same compound, the Ki [5] was 3.98 µM.

In the case of `C#CCC(C)ON=C1CCN(C)CC1` (configuration not stated), the EC50 (Rattus norvegicus) is reported as 5 µM, the Ki [1] is reported as 10 µM and the Selectivity ratio [2] is reported as 15. The EC50 (Oryctolagus cuniculus) was 25 µM, the Selectivity ratio [3] was 5.4 and the Selectivity ratio [4] was 2.9. It also gave a Ki [5] of 50.1 µM.

`C#CCC(C)ON=C1CC2CCC(C1)N2C` (configuration not stated) showed an EC50 (Rattus norvegicus) of 5.4 µM, a Ki [1] of 1.58 µM and a Selectivity ratio [2] of 29. For the same compound, the EC50 (Oryctolagus cuniculus) was 23 µM, the Selectivity ratio [3] was 1.8 and the Selectivity ratio [4] was 16. For the same compound, the Ki [5] was 3.16 µM.

`CCC#CCON=C1CCN(C)CC1` gave an EC50 (Rattus norvegicus) of 6.2 µM, a Ki [1] of 15.8 µM and a Selectivity ratio [2] of 5.4. For the same compound, the EC50 (Oryctolagus cuniculus) was 12 µM, the Selectivity ratio [3] was 1.4 and the Selectivity ratio [4] was 4. The Ki [5] was 20 µM.

Compound `C#CC(CC)ON=C1CCN(C)CC1` (configuration not stated) has an EC50 (Rattus norvegicus) of 7.6 µM, a Ki [1] of 10 µM and a Selectivity ratio [2] of 1.5. For the same compound, the EC50 (Oryctolagus cuniculus) was 18 µM, the Selectivity ratio [3] was 0.85 and the Selectivity ratio [4] was 1.8. The Ki [5] was 10 µM.

Work on `O=C1CCCN1CC#CCN1CCCC1` [OXOTREMORINE] yielded an EC50 (Rattus norvegicus) of 0.044 µM, a Ki [1] of 0.2 µM and a Selectivity ratio [2] of 0.63. For the same compound, the Selectivity ratio [3] was 2, the Selectivity ratio [4] was 0.32 and the Ki [5] was 0.398 µM.

For `CCC#CCON=C1CC2CCC(C1)N2C`, the EC50 (Rattus norvegicus) was 1.3 µM, the Ki [1] was 12.6 µM and the Ki [6] was 79.4 µM. It also gave a Selectivity ratio [2] of 0.56, an EC50 (Oryctolagus cuniculus) of 3.5 µM and a Selectivity ratio [3] of 0.23. For the same compound, the Selectivity ratio [4] was 2.4 and the Ki [5] was 3.16 µM.

Compound `CC#CCCON=C1CCN(C)CC1` has an EC50 (Rattus norvegicus) of 6.3 µM, a Ki [1] of 15.8 µM and a Selectivity ratio [2] of 2. It also gave a Selectivity ratio [3] of 0.27, a Selectivity ratio [4] of 7.5 and a Ki [5] of 39.8 µM.

With `C#CC(C)ON=C1CCN(C)CC1` (configuration not stated) the EC50 (Rattus norvegicus) was 7.8 µM, the Ki [1] was 12.6 µM and the Selectivity ratio [2] was 14. For the same compound, the EC50 (Oryctolagus cuniculus) was 41 µM, the Selectivity ratio [3] was 6.3 and the Selectivity ratio [4] was 2.2. For the same compound, the Ki [5] was 79.4 µM.

In the case of `COC(=O)C1=CCCN(C)C1` [ARECOLINE], the EC50 (Rattus norvegicus) is reported as 1.6 µM.

Work on `CN1C2CCC1CC(=NO)C2` yielded an EC50 (Rattus norvegicus) of 53 µM, a Ki [1] of 39.8 µM and a Selectivity ratio [2] of 1.4. It also gave an EC50 (Oryctolagus cuniculus) of 320 µM, a Selectivity ratio [3] of 18 and a Selectivity ratio [4] of 0.74. For the same compound, the Ki [5] was 794 µM.

Work on `C#CCCON=C1CCN(C)CC1` yielded an EC50 (Rattus norvegicus) of 7.4 µM, a Ki [1] of 10 µM and a Selectivity ratio [2] of 25. The EC50 (Oryctolagus cuniculus) was 28 µM, the Selectivity ratio [3] was 3.7 and the Selectivity ratio [4] was 6.2. It also gave a Ki [5] of 39.8 µM.

`C#CCON=C1CCN(C)CC1` gave an EC50 (Rattus norvegicus) of 6.8 µM, a Ki [1] of 25.1 µM and a Selectivity ratio [2] of 0.42. It also gave an EC50 (Oryctolagus cuniculus) of 11 µM, a Selectivity ratio [3] of 0.72 and a Selectivity ratio [4] of 0.59. It also gave a Ki [5] of 20 µM.

In the case of `C#CCCCON=C1CCN(C)CC1`, the EC50 (Rattus norvegicus) is reported as 9.3 µM, the Ki [1] is reported as 10 µM and the Selectivity ratio [2] is reported as 1.7. For the same compound, the EC50 (Oryctolagus cuniculus) was 13 µM, the Selectivity ratio [3] was 1.5 and the Selectivity ratio [4] was 1.1. It also gave a Ki [5] of 15.8 µM.

In the case of `C#CCCON=C1CC2CCC(C1)N2C`, the EC50 (Rattus norvegicus) is reported as 5.3 µM, the Ki [1] is reported as 31.6 µM and the Selectivity ratio [2] is reported as 6.8. For the same compound, the EC50 (Oryctolagus cuniculus) was 15 µM, the Selectivity ratio [3] was 0.34 and the Selectivity ratio [4] was 19. It also gave a Ki [5] of 10 µM.

Compound `C[N+](C)(C)CC#CCOC(=O)Nc1cccc(Cl)c1` has an EC50 (Rattus norvegicus) of 9.6 µM, a Ki [1] of 6.31 µM and a Selectivity ratio [2] of 0.46. The EC50 (Oryctolagus cuniculus) was 0.35 µM, the Selectivity ratio [3] was 0.33 and the Selectivity ratio [4] was 1.4.
